PLCg1 inh: blocks human PLC-gamma1 enzyme activity | P19174 | purified PLC-gamma1, fluorogenic substrate, fluorescence | inhibition, % at 12.2 µM | 370,000 compounds, 0.84% hits | AID 720700
Target sequence (P19174 whole entry, looked up): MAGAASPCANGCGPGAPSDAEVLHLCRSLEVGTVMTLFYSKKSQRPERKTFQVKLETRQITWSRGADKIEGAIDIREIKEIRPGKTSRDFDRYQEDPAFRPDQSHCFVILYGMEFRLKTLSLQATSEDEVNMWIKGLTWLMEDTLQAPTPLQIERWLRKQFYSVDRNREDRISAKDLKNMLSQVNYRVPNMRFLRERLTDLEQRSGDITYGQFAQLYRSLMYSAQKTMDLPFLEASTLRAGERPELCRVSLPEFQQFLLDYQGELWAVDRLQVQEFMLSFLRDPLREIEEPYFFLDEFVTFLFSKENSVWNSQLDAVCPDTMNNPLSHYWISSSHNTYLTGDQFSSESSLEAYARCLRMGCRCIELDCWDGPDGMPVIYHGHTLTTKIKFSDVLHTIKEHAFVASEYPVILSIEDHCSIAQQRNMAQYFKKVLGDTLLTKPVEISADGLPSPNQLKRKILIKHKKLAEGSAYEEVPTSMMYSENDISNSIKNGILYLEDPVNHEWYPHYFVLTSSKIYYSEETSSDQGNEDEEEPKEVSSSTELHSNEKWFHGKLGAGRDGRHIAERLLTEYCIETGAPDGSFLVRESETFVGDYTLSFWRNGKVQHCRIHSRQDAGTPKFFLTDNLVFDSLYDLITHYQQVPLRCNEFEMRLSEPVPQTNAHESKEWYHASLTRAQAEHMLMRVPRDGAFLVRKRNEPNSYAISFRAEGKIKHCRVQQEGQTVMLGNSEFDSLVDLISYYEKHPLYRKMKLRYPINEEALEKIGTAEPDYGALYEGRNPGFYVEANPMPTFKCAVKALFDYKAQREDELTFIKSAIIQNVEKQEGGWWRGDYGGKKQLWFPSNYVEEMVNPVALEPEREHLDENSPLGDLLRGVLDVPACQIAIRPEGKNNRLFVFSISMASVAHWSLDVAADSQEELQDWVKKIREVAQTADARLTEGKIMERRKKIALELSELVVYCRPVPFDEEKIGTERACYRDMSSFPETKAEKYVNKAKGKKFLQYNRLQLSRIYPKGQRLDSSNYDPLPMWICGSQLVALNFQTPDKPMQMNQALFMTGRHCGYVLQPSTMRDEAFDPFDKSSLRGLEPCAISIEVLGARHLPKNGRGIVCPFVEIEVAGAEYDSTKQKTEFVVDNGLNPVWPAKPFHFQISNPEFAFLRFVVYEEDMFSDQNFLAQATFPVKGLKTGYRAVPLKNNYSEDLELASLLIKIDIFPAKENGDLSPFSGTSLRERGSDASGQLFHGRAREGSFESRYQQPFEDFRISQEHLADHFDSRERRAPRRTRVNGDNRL
PLC-beta3 inh: blocks human PLC-beta3 enzyme activity; inhibition, % at 12.2 µM; Q01970; 370,000 compounds, 0.18% hits; Purified PLC-beta3, fluorogenic substrate, fluorescence; AID 720704; in the data active = inhibition above about 11%;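 note: 0% = median of compound wells on plate and 100% = full blocker control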
proCasp7 act: activates human procaspase-7, counter-screen for procaspase-3 activators | P55210 | recombinant procaspase-7, Ac-DEVD-pNA absorbance 405 nm; D23A/D198A/D206A triple mutant, cannot self-cleave; scale: DMSO 0, 5 µM enzyme 100 | activation, % at 8.5 µM | 330,000 compounds, 0.093% hits | AID 463210;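 active = percent activation above the screen-wide mean plus 3 SD, cut at about 25% in these data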
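Assay system: Uncleavable procaspase-7 mutant enzyme | Input: 2 µM procaspase-7 mutant as dispensed | Timing: 1 h compound preincubation, 2 h substrate cleavage, 25 °C | Repeats: One well per compound | Control set: DMSO wells as 0%, DMSO with 5 µM added PC-7 as 100% | Technique: Epi-absorbance of released pNA at 405 nm, two timepoints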
HGIII-sPLA2 inh: Blocks human group III sPLA2 activity. 370,000 compounds, 0.56% hits. QFRET BODIPY PC-A2 liposome hydrolysis, fluorescence. inhibition, % at 12.2 µM. Q9NZ20;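 active = inhibition above mean plus 3 SD of compounds lying within the high and low control bounds, cut at about 19% in these data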;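 note: 0% = median of test compound wells and 100% = no enzyme DMSO wells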
procasp3 activ: procaspase-3 (human) activation; AID 463141; 330,000 compounds, 0.11% hits; recombinant procaspase-3 D3A, Ac-DEVD-pNA absorbance 405 nm; P42574; activation, % at 8.5 µM;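 active = activation above the mean of all tested compounds plus 3 SD, cut at about 21% in these data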;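 note: 0% = DMSO alone and 100% = DMSO wells spiked with extra 5 µM PC-3 D3A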
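Assay system: Autoprocessing-dead procaspase-3 D3A mutant enzyme; also added: Ac-DEVD-pNA; doses: one concentration, 8.5 µM nominal, 0.8% DMSO; times: 1 h compound preincubation, 2 h substrate hydrolysis at 25 °C; technique: 405 nm absorbance of p-nitroaniline, reads at 0 and 120 min; measure: % activation between DMSO and enzyme-spiked controls; repeats: single replicate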
PLCgamma1 ctr: counter-screen for PLC-beta3 inhibitors: inhibitors of human PLC-gamma1. AID 743258. purified PLC-gamma1, fluorogenic substrate, fluorescence. 3,300 compounds, 3.1% hits. inhibition, % at 12.3 µM. shares compounds with PLCg1 inh
PLCbeta3 conf: confirmation of human PLC-beta3 inhibitors | shares compounds with PLCg1 inh | purified PLC-beta3, fluorogenic substrate fluorescence | inhibition, % at 12.3 µM | 3,300 compounds, 1% hits | AID 743261; in the data active = inhibition above about 11%
* = called active by the depositor; i = inactive; nt = no result given. The list is not random: actives were taken first. Their share in the collection is about 1.6%. Cut-off read from the data, not from the text of the source, unless noted: active = inhibition above about 9.5%; inactive = the rest.

SMILES	PLCg1 inh	PLC-beta3 inh	proCasp7 act	HGIII-sPLA2 inh	procasp3 activ	PLCgamma1 ctr	PLCbeta3 conf
O=C(N/N=C/c1cccc(O)c1)c1ccc(NC(=O)C2CCCCC2)cc1	1	-9	nt	-6	nt	nt	nt
Cc1ccc(/C=N/n2c(-c3ccco3)n[nH]c2=S)s1	11*	1	-13	17	-4	-12	-9
O=C1CC(=O)CC(c2ccccc2)C1	-4	-4	-10	2	-1	nt	nt
CC(=O)Oc1ccc(/C=N/NS(=O)(=O)c2ccccc2)cc1	9	11*	8	6	0	-1	0
O=C(O)c1[nH]c2ccccc2c1C(c1cc(Cl)cc([N+](=O)[O-])c1O)c1c(C(=O)O)[nH]c2ccccc12	16*	-7	-2	-242	6	31*	-1
C=CCN(CC#CC1=CCCCC1)Cc1ccc(OC)cc1OC	0	2	nt	1	nt	nt	nt
Clc1ccc(CSc2nnc(NC3=NCCCCC3)s2)cc1	5	11*	0	-1	0	-3	2
COc1ccc([N+](=O)[O-])cc1NS(=O)(=O)c1cc(C(=O)O)ccc1OC	9.5*	-3	-1	-1	-2	-2	-1
C=CC[C@@H](Cc1ccc(F)cc1)C(=O)OC[C@@H]1CCCN1C(=O)[C@H](CC=C)CC(=O)N(CCO)Cc1ccccc1	10*	8	-7	-21	1	-9	-4
COCCCNC(=S)Nc1c(C)cc(C)cc1C	13*	6	6	12	3	-5	-4
O=C(NCCN1CCOCC1)c1ccc(NC(=O)C2COc3ccccc3O2)cc1 (stereo unspecified)	-2	-6	2	0	-5	nt	nt
COC(=O)c1ccc(NC(=O)CN2CCN(CC#N)CC2)cc1	2	2	4	6	-1	nt	nt
COc1ccc(NC(=S)Nc2cc(-c3ccccc3)[nH]n2)cc1Cl	12*	12*	-11	14	-7	-1	-3
CN[C@H](C)C(=O)NC[C@H]1O[C@@H](n2ccc(N)nc2=O)[C@H](O)[C@@H]1O	0	-2	nt	5	nt	nt	nt
Cn1c(=O)c2cc(NC(=O)OCCF)ccc2n1Cc1cccc(C(F)(F)F)c1	-489	i	nt	8	nt	nt	nt
COc1ccc(N2CC(C(=O)Nc3cccc(C)n3)CC2=O)cc1 (stereo unspecified)	10*	1	9	2	-2	-5	-2
COc1ccccc1N(C)S(=O)(=O)c1ccc(C(=O)N(C)Cc2ccc(Cl)s2)cc1	-1	-7	1	0	1	nt	nt
CN(C)c1ccc(NC(=O)c2ccc3c(c2)nnn3C)cc1	7	2	6	18	2	nt	nt
COc1ccc([N+](=O)[O-])cc1NCC(=O)Nc1cccc(S(=O)(=O)N2CCCC2)c1	1	-3	nt	-15	nt	nt	nt
O=S1(=O)C[C@@H](O)[C@@H](Nc2ccccc2)C1	5	-5	-3	-3	1	nt	nt
CCC1C(=O)N(C)CCc2ccccc21 (stereo unspecified)	12*	4	-5	2	-2	5	-2
CSCC[C@H](CO)NC(=O)[C@H]1O[C@@H](n2cnc3c(N)ncnc32)[C@H](O)[C@@H]1O	4	1	nt	3	nt	nt	nt
CN(C)S(=O)(=O)c1ccc(C(=O)N2CCCC2c2nc3ccccc3s2)cc1 (stereo unspecified)	8	11*	3	-17	0	6	4
CSc1cccc(NC(=O)CN(c2cccc(C)c2)S(C)(=O)=O)c1	11*	1	-4	-21	10	-6	-1
Cc1ccc(CN(C)C(=O)CN2C(=O)NC(c3ccccc3)(c3ccccc3)C2=O)c(C)c1	11*	-1	-2	-11	-2	3	-5
SMILES	PLCg1 inh	PLC-beta3 inh	proCasp7 act	HGIII-sPLA2 inh	procasp3 activ	PLCgamma1 ctr	PLCbeta3 conf
COc1c(C)cc(C(=O)C2CCCN(C(=O)/C=C/c3ccccn3)C2)cc1C (stereo unspecified)	11*	11*	4	9	-3	-4	-5
O=C(N/N=C/c1ccccn1)c1ccncc1	-1	-5	-5	4	-1	nt	nt
NC1=C(Cl)C(=O)c2ccc(S(N)(=O)=O)cc2C1=O	16*	3	nt	-2	nt	19*	-1
COc1ccc(CC(=O)NNC(=O)COc2ccc(Cl)cc2C)cc1S(=O)(=O)N1CCOCC1	-1	-4	1	-14	10	nt	nt
O=C(CC(=O)NN=C1CCCCCC1)NCc1cccnc1	10*	6	-3	6	4	1	1
C[C@H]1CN(S(=O)C(C)(C)C)[C@@H](CCO)/C1=C\c1ccccc1 (stereo partly specified)	2	1	nt	-1	nt	nt	nt
CC(C(=O)NN=C(c1ccccc1)c1ccccc1)N1CCOCC1 (stereo unspecified)	5	6	1	6	2	nt	nt
O=C1CC(SCCO)C(=O)N1c1ccc(Oc2ccccc2)cc1 (stereo unspecified)	15*	3	-3	-7	-5	-43	3
CCOC(=O)COc1ccc(C(C)c2ccc(NC(=O)OC(C)(C)C)cc2)cc1 (stereo unspecified)	1	3	nt	-23	nt	nt	nt
CC(C)(C)OC(=O)[C@H](Cc1ccccc1)NC(=O)c1[nH]cnc1C(=O)Nc1ccccc1F	2	1	nt	-20	nt	nt	nt
CC(Oc1ccc(Cl)cc1Cl)C(=O)Nc1ccc(O)cc1 (stereo unspecified)	16*	5	-5	-25	5	-8	-6
O=C(Cc1ccccc1)NCCCN1CCN(CCCNC(=O)Cc2ccccc2)CC1	11*	5	5	1	11	-5	-3
CC12CC(O)C3c4ccc(O)cc4CCC3C1CC/C2=N\O (stereo unspecified)	5	0	3	-4	8	nt	nt
NC(=O)NOCc1ccc(Cl)cc1Cl	13*	3	7	13	9	-7	-4
CCOC(=O)[C@]12CCCCC/C=C\1N(Cc1ccc(OC)cc1)C(=O)[C@H]2CC(=O)N1CCSCC1	0	1	nt	6	nt	nt	nt
O=C(NCc1cccnc1)O[C@H]1CC[C@@]23CCCN2C(=O)CCC[C@H]3C1	1	2	nt	8	nt	nt	nt
O=c1cc(-c2ccccc2Cl)oc2cccc(O)c12	5	1	15	12	7	nt	nt
CCOC(=O)C1=NOC2(C1)C(=O)Nc1c(Cl)cccc12 (stereo unspecified)	6	0	nt	4	nt	nt	nt
